Source: article PMC4002067 (Journal of Medicinal Chemistry, 2014)

Assays:
[1] = drawback stated in the introduction; cited from earlier work
[2] = system: lymphoma and epithelial cancer cell lines; assay: Cytotoxicity across lymphoma and epithelial cancer cell lines; assay type: cell-based; conditions: 72 h, read-out: cytotoxicity IC50 range
In short: (§1)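 Cells grown under standard conditions and treated in 96-well format with test compound in DMSO (final DMSO 0.25%) or DMSO control for 72 h. Viability was read as luminescence with CellTiterGlo. Assays were run in triplicate, and values are averages of two independent experiments.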

[3] = Cytotoxicity in nontransformed B-cell lines; assay type: cell-based; conditions: human, nontransformed EBV-immortalized B-cell lines B1 and B2
In short: as §1

[4] = system: SIRT2-mediated deacetylation of α-tubulin in NCI-H460 cells; assay: α-tubulin acetylation by Western blot; assay type: cell-based, human; conditions: 4 h treatment
SIRT1 [5] = molecular target: T1, SIRT1 (Homo sapiens, UniProt Q96EB6); assay: SIRT-Glo enzyme inhibition assay, SIRT1; assay type: biochemical; conditions: for selectivity for SIRT1 (over SIRT2): from IC50 values
T1 sequence (Q96EB6 1-747): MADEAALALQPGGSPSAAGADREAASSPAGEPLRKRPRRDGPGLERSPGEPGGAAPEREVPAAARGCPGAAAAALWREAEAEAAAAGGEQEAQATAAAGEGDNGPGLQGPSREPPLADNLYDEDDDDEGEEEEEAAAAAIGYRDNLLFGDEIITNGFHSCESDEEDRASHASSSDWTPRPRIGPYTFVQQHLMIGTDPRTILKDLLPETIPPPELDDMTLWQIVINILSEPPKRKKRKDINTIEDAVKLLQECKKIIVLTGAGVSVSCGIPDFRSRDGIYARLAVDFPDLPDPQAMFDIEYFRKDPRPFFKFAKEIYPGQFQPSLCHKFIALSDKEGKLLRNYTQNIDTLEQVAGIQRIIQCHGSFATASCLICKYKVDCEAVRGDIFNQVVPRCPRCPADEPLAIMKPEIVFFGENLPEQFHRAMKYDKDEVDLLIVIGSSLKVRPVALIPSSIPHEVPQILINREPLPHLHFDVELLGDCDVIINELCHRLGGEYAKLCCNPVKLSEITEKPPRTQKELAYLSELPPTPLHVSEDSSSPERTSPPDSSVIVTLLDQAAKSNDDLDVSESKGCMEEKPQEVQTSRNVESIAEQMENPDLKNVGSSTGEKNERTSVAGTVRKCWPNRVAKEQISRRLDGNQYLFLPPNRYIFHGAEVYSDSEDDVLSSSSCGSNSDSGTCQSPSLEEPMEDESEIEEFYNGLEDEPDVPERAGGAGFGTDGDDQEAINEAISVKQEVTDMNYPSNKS

SIRT1 [6] = molecular target: T1, SIRT1; assay: Saturation transfer difference; assay type: binding; conditions: 1.5 μM SIRT1, 200 μM compound, naphthalene numbering
SIRT3 = molecular target: T2, SIRT3 (Homo sapiens, UniProt Q9NTG7); assay: SIRT-Glo enzyme inhibition assay, SIRT3; assay type: biochemical; conditions: 50 μM compound
T2 sequence (Q9NTG7 1-399): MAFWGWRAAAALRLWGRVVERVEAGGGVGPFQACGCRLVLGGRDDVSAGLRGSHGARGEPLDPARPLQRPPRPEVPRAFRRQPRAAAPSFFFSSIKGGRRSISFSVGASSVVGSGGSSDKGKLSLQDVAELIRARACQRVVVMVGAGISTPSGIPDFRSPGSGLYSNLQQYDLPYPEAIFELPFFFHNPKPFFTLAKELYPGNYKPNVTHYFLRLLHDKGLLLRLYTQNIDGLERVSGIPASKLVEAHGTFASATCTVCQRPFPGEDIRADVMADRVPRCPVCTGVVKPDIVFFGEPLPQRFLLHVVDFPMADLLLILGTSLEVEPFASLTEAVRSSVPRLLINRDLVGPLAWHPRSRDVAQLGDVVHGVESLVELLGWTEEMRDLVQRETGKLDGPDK

SIRT2 = molecular target: T3, SIRT2 (Homo sapiens, UniProt Q8IXJ6); assay: SIRT-Glo enzyme inhibition assay, SIRT2; assay type: biochemical; conditions: 50 μM compound
T3 sequence (Q8IXJ6 1-389): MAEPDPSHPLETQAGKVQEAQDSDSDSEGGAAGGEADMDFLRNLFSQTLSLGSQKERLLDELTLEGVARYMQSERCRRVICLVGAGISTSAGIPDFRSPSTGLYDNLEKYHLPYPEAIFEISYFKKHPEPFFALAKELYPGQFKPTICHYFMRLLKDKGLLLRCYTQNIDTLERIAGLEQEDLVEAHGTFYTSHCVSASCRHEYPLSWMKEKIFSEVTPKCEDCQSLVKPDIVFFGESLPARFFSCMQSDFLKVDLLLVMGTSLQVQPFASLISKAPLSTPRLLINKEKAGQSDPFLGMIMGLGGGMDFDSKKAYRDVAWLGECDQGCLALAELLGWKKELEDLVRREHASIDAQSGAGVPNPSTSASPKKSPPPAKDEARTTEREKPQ

## O=c1[nH]c(=S)[nH]c(-c2ccccc2)c1Cc1c(O)ccc2ccccc12 [compound 1, 5-[(2-hydroxy-1-naphthyl)methyl]-6-phenyl-2-thioxo-2,3-dihydro-4(1H)-pyrimidinone]
[1]
  solubility: poor solubility

## Cc1ccc(-c2[nH]oc(=O)c2Cc2c(O)ccc3cc(Br)ccc23)cc1 [compound 24, 4-[(6-Bromo-2-hydroxynaphthalen-1-yl)methyl]-3-(4-methylphenyl)-2,5-dihydro-1,2-oxazol-5-one]
[2]
  IC50: 3 to 7 µM
[3]
  IC50 at 72 h: 22 to 28 µM
[4]
  α-tubulin acetylation: rapid and robust dose-dependent increase in α-tubulin acetylation
SIRT1 [5]
  selectivity for SIRT1 (over SIRT2): 7.8 fold

## Cc1ccc(-c2[nH][nH]c(=O)c2Cc2c(O)ccc3nc(Cl)ccc23)cc1 [compound 20, 4-[(2-Chloro-6-hydroxyquinolin-5-yl)methyl]-5-(4-methylphenyl)-2,3-dihydro-1H-pyrazol-3-one]
SIRT1 [6]
  relative STD signal intensity, C-7 proton: 100%

## CC(C)c1ccc(-c2[nH][nH]c(=O)c2Cc2c(O)ccc3nc(Cl)ccc23)cc1 [compound 23, 4-[(2-Chloro-6-hydroxyquinolin-5-yl)methyl]-5-[4-(propan-2-yl)phenyl]-2,3-dihydro-1H-pyrazol-3-one]
SIRT1 [5]
  selectivity for SIRT1 (over SIRT2): > 3 fold

## 4-[(2-Chloro-6-hydroxy-4-methylquinolin-5-yl)methyl]-5-(4-methylphenyl)-2,3-dihydro-1H-pyrazol-3-one [compound 22]
SIRT3
  SIRT3 (% inh): 32%
SIRT1 [5]; 50 μM compound
  SIRT1 (% inh): 27%
SIRT2
  SIRT2 (% inh): 24%

## Cc1ccc(-c2[nH][nH]c(=O)c2Cc2c(O)ccc3cc(Br)ccc23)cc1 [compound 14, 4-[(6-Bromo-2-hydroxynaphthalen-1-yl)methyl]-5-(4-methylphenyl)-2,3-dihydro-1H-pyrazol-3-one]
SIRT1 [5]
  selectivity for SIRT1 (over SIRT2): greater than 5 fold
